Measurements: paper PMC12580983 (RSC Advances, 2025)
≈ marks a conversion by molar mass, not a printed value.

Tests used:
P. falciparum (Pf3D7) [1] = experiment: Parasitemia and suppression of Pf3D7 culture after 72 h of treatment; format: cell-based, Plasmodium falciparum; conditions: for percentage suppression of parasitemia: concentration not given
A549 cells = experiment: MTT cell viability assay, A549; format: cell-based, Human; conditions: IC50 Vero cells / IC50 A549 cells
P. falciparum (Pf3D7) [2] = experiment: SYBR green I fluorescence antiplasmodial assay; format: cell-based, Plasmodium falciparum; conditions: for selectivity index (SI) towards Pf3D7: antimalarial selectivity, way of calculation not stated
Outline: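 Chloroquine-sensitive P. falciparum 3D7 was grown in O+ human erythrocytes (4% haematocrit) in RPMI 1640 with 25 mM HEPES and 0.5% Albumax I, at 37 °C under 5% O2/5% CO2/90% N2. Sorbitol-synchronised rings (2% haematocrit, 1% parasitaemia) got increasing concentrations in water. SYBR Green I was read after 0.08% Triton X-100, 1 h at 37 °C in the dark (ex 485/em 530 nm), chloroquine-well counts subtracted. IC50 came from dose–response curves.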

Structure (SMILES) | % Parasitemia (P. falciparum (Pf3D7) [1]; 12.5 μg mL^−1, 72 h) [%] | % Suppression (P. falciparum (Pf3D7) [1]; 12.5 μg mL^−1, 72 h) [%] | % Parasitemia (P. falciparum (Pf3D7) [1]; 100 μg mL^−1, 72 h) [%] | percentage suppression of parasitemia (P. falciparum (Pf3D7) [1]) [%] | Selectivity Index (SI) (A549 cells) | % Suppression (P. falciparum (Pf3D7) [1]; 100 μg mL^−1, 72 h) [%] | IC50 (P. falciparum (Pf3D7) [2]; Plasmodium falciparum, 72 h, read-out: IC50 µM Pf3D7) [µg/mL] | selectivity index (SI) towards Pf3D7 (P. falciparum (Pf3D7) [2])
C/C(=N/NC(=O)c1cn(-c2ccccc2)nc1-c1ccc(F)cc1)c1c(O)cc(C)oc1=O [3a, (Z)-3-(4-fluorophenyl)-N′-(1-(4-hydroxy-6-methyl-2-oxo-2H-pyran-3-yl)ethylidene)-1-phenyl-1H-pyrazole-4-carbohydrazide] | 93.33 | 6.67 | 2.95 | 97 | 2.78 |  |  | 
C/C(=N/NC(=O)c1cn(-c2ccccc2)nc1-c1ccc(Cl)cc1)c1c(O)cc(C)oc1=O [3b, (Z)-3-(4-chlorophenyl)-N′-(1-(4-hydroxy-6-methyl-2-oxo-2H-pyran-3-yl)ethylidene)-1-phenyl-1H-pyrazole-4-carbohydrazide] | 68.38 | 31.62 | 62.57 |  | 3.25 | 37.43 |  | 
C/C(=N/NC(=O)c1cn(-c2ccccc2)nc1-c1ccc(Br)cc1)c1c(O)cc(C)oc1=O [3c, (Z)-3-(4-bromophenyl)-N′-(1-(4-hydroxy-6-methyl-2-oxo-2H-pyran-3-yl)ethylidene)-1-phenyl-1H-pyrazole-4-carbohydrazide] | 52.90 | 47.10 | 5.81 |  |  | 94.19 |  | 
C/C(=N/NC(=O)c1cn(-c2ccccc2)nc1-c1ccc(C)cc1)c1c(O)cc(C)oc1=O [3d, (Z)-3-(4-methylphenyl)-N′-(1-(4-hydroxy-6-methyl-2-oxo-2H-pyran-3-yl)ethylidene)-1-phenyl-1H-pyrazole-4-carbohydrazide] | 42.19 | 57.81 | 2.47 | 97 |  |  | 5.2 (≈ 11.8 µM) | 18.38
C/C(=N/NC(=O)c1cn(-c2ccccc2)nc1-c1ccccc1)c1c(O)cc(C)oc1=O [3e, (Z)-N′-(1-(4-hydroxy-6-methyl-2-oxo-2H-pyran-3-yl)ethylidene)-1,3-diphenyl-1H-pyrazole-4-carbohydrazide] | 73.81 | 26.19 | 37.62 |  | 4.56 | 62.38 |  | 9.48
CCN(CC)CCCC(C)Nc1ccnc2cc(Cl)ccc12 (stereo not drawn) [CQ, Chloroquine, reference compound] | 0.95 | 99.05 | 0.95 |  |  | 99.05 |  | 
N.N.O=C([O-])C1(C(=O)[O-])CCC1.[Pt+2] [Carboplatin, reference compound] |  |  |  |  | 2.57 |  |  | 
N.N.[Cl][Pt][Cl] [Cisplatin, reference compound] |  |  |  |  | 1.35 |  |  | 
C[C@@H]1C[C@H]2[C@@H]3CCC4=CC(=O)C=C[C@]4(C)[C@@]3(F)[C@@H](O)C[C@]2(C)[C@@]1(O)C(=O)CO [Dexamethasone, reference compound] |  |  |  |  | 0.23 |  |  | 
